Data: ChEMBL document CHEMBL1126625, “7-Azetidinylquinolones as antibacterial agents. Synthesis and structure-activity relationships” (J Med Chem, 1993)
In brackets after ≈: the same amount, converted by molar mass.

Key:
Format in all cases: functional
Bacillus cereus = test: Minimum inhibitory concentration (MIC) preventing growth of Bacillus cereus
Bacillus subtilis = test: Minimum inhibitory concentration (MIC) preventing growth of Bacillus subtilis
Escherichia coli [1] = test: Minimum inhibitory concentration (MIC)preventing growth of Escherichia coli
Klebsiella pneumoniae = test: Minimum inhibitory concentration (MIC)preventing growth of Klebsiella pneumoniae
Morganella morganii = test: Minimum inhibitory concentration (MIC) preventing growth of Morganella morganii
Proteus vulgaris = test: Minimum inhibitory concentration (MIC) preventing growth of Proteus vulgaris
[2] = test system: Staphylococcus epidermidis; test: Minimum inhibitory concentration (MIC) preventing growth of Staphylococcus epidermidis
Staphylococcus aureus [3] = test: Minimum inhibitory concentration (MIC) preventing growth of […]
Enterococcus faecalis = test: Minimum inhibitory concentration (MIC) preventing growth of Streptococcus faecalis ATCC 10541
Enterobacter cloacae = test: Minimum inhibitory concentration (MIC)preventing growth of Enterobacter cloacae
Pseudomonas aeruginosa [4] = test: Minimum inhibitory concentration (MIC)preventing growth of Pseudomonas aeruginosa
Escherichia coli [5] = test: Efficacy on systemic infections after oral administration in mice was determined against Escherichia coli HM-42
Outline: (§1)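 Mouse protection test using 4 groups of 10 mice. Mice were infected intraperitoneally with a bacterial suspension slightly above LD100. A single oral dose was given immediately after infection, with four doses, one per group, chosen from in vitro activity. Survival was scored after one week, and ED50 (total mg/kg protecting 50% of mice) was interpolated from group survival rates.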

Pseudomonas aeruginosa [6] = test: Efficacy on systemic infections after oral administration in mice was determined against Pseudomonas aeruginosa HS-116; outline: as §1
Staphylococcus aureus [7] = test: Efficacy on systemic infections after oral administration in mice was determined against […] HS-93; outline: as §1

Row | Structure (SMILES) | MIC (Bacillus cereus) [µg/mL] | MIC (Bacillus subtilis) [µg/mL] | MIC (Escherichia coli [1]) [µg/mL] | MIC (Klebsiella pneumoniae) [µg/mL] | MIC (Morganella morganii) [µg/mL] | MIC (Proteus vulgaris) [µg/mL] | MIC [2] [µg/mL] | MIC (Staphylococcus aureus [3]) [µg/mL] | MIC (Enterococcus faecalis) [µg/mL] | MIC (Enterobacter cloacae) [µg/mL] | MIC (Pseudomonas aeruginosa [4]) [µg/mL] | ED50 (Escherichia coli [5]) [mg/kg] | ED50 (Pseudomonas aeruginosa [6]) [mg/kg] | ED50 (Staphylococcus aureus [7]) [mg/kg]
1 | CC1(N)CN(c2c(F)c(N)c3c(=O)c(C(=O)O)cn(-c4ccc(F)cc4F)c3c2F)C1 | 0.06 (≈ 0.137 µM) | 0.06 (≈ 0.137 µM) | 0.12 (≈ 0.275 µM) | 0.25 (≈ 0.573 µM) | 0.12 (≈ 0.275 µM) | 0.25 (≈ 0.573 µM) | 0.06 (≈ 0.137 µM) | 0.06 (≈ 0.137 µM) | 0.03 (≈ 0.0687 µM) | 0.06 (≈ 0.137 µM) | 0.5 (≈ 1.15 µM) | – | – | –
2 | CC1(O)CN(c2c(F)cc3c(=O)c(C(=O)O)cn(C4CC4)c3c2F)C1 | 0.25 (≈ 0.714 µM) | 0.015 (≈ 0.0428 µM) | 0.5 (≈ 1.43 µM) | 0.5 (≈ 1.43 µM) | 0.5 (≈ 1.43 µM) | 0.5 (≈ 1.43 µM) | 0.25 (≈ 0.714 µM) | 0.25 (≈ 0.714 µM) | 1 (≈ 2.85 µM) | 0.5 (≈ 1.43 µM) | 4 (≈ 11.4 µM) | – | – | –
3 | CN(C)C1CN(c2nc3c(cc2F)c(=O)c(C(=O)O)cn3C2CC2)C1 | 0.12 (≈ 0.346 µM) | 0.015 (≈ 0.0433 µM) | 0.06 (≈ 0.173 µM) | 0.12 (≈ 0.346 µM) | 0.12 (≈ 0.346 µM) | 0.12 (≈ 0.346 µM) | 0.12 (≈ 0.346 µM) | 0.25 (≈ 0.722 µM) | 2 (≈ 5.77 µM) | 0.12 (≈ 0.346 µM) | 2 (≈ 5.77 µM) | – | – | –
4 | CC1(N)CN(c2cc3c(cc2F)c(=O)c(C(=O)O)cn3-c2ccc(F)cc2F)C1 | 0.25 (≈ 0.62 µM) | 0.12 (≈ 0.298 µM) | 0.12 (≈ 0.298 µM) | 0.12 (≈ 0.298 µM) | 0.25 (≈ 0.62 µM) | 0.25 (≈ 0.62 µM) | 0.25 (≈ 0.62 µM) | 0.25 (≈ 0.62 µM) | 0.12 (≈ 0.298 µM) | 0.25 (≈ 0.62 µM) | 2 (≈ 4.96 µM) | – | – | –
5 | CCn1cc(C(=O)O)c(=O)c2cc(F)c(N3CC(C)(N)C3)cc21 | 1 (≈ 3.13 µM) | 0.25 (≈ 0.783 µM) | 0.5 (≈ 1.57 µM) | 0.5 (≈ 1.57 µM) | 0.25 (≈ 0.783 µM) | 1 (≈ 3.13 µM) | 0.5 (≈ 1.57 µM) | 0.5 (≈ 1.57 µM) | 0.25 (≈ 0.783 µM) | 0.5 (≈ 1.57 µM) | 2 (≈ 6.26 µM) | – | – | –
6 | NC1CN(c2nc3c(cc2F)c(=O)c(C(=O)O)cn3-c2ccc(F)cc2F)C1 | 0.25 (≈ 0.64 µM) | 0.12 (≈ 0.307 µM) | 0.12 (≈ 0.307 µM) | 0.015 (≈ 0.0384 µM) | 0.25 (≈ 0.64 µM) | 0.5 (≈ 1.28 µM) | 0.25 (≈ 0.64 µM) | 0.25 (≈ 0.64 µM) | 2 (≈ 5.12 µM) | 0.12 (≈ 0.307 µM) | 2 (≈ 5.12 µM) | 1.5 | 75.2 | 5.3
7 | CC1(N)CN(c2c(F)cc3c(=O)c(C(=O)O)cn(C(C)(C)C)c3c2F)C1 | 0.5 (≈ 1.37 µM) | 0.12 (≈ 0.328 µM) | 0.25 (≈ 0.684 µM) | 0.06 (≈ 0.164 µM) | 0.5 (≈ 1.37 µM) | 1 (≈ 2.74 µM) | 0.5 (≈ 1.37 µM) | 0.5 (≈ 1.37 µM) | 2 (≈ 5.47 µM) | 0.25 (≈ 0.684 µM) | 2 (≈ 5.47 µM) | – | – | –
8 | CCn1cc(C(=O)O)c(=O)c2cc(F)c(N3CC(C)(N)C3)c(F)c21 | 0.5 (≈ 1.48 µM) | 0.12 (≈ 0.356 µM) | 0.12 (≈ 0.356 µM) | 0.015 (≈ 0.0445 µM) | 0.12 (≈ 0.356 µM) | 1 (≈ 2.96 µM) | 0.5 (≈ 1.48 µM) | 0.5 (≈ 1.48 µM) | 2 (≈ 5.93 µM) | 0.12 (≈ 0.356 µM) | 2 (≈ 5.93 µM) | 4.1 | 57.3 | 8.2
9 | CCn1cc(C(=O)O)c(=O)c2c(N)c(F)c(N3CC(N)C3)c(F)c21 | 0.25 (≈ 0.739 µM) | 2 (≈ 5.91 µM) | 0.12 (≈ 0.355 µM) | 0.25 (≈ 0.739 µM) | 0.12 (≈ 0.355 µM) | 0.5 (≈ 1.48 µM) | 0.5 (≈ 1.48 µM) | 0.5 (≈ 1.48 µM) | 0.25 (≈ 0.739 µM) | 0.12 (≈ 0.355 µM) | 1 (≈ 2.96 µM) | – | – | –
10 | Nc1c(F)c(N2CC(N)C2)c(F)c2c1c(=O)c(C(=O)O)cn2-c1ccc(F)cc1F | 0.06 (≈ 0.142 µM) | 0.015 (≈ 0.0355 µM) | 0.015 (≈ 0.0355 µM) | 0.06 (≈ 0.142 µM) | 0.03 (≈ 0.071 µM) | 0.12 (≈ 0.284 µM) | 0.06 (≈ 0.142 µM) | 0.03 (≈ 0.071 µM) | 0.06 (≈ 0.142 µM) | 0.015 (≈ 0.0355 µM) | 0.12 (≈ 0.284 µM) | – | – | –
11 | O=C(O)c1cn(C2CC2)c2cc(N3CC(O)C3)c(F)cc2c1=O | 0.12 (≈ 0.377 µM) | 0.015 (≈ 0.0471 µM) | 0.12 (≈ 0.377 µM) | 0.12 (≈ 0.377 µM) | 0.25 (≈ 0.785 µM) | 0.12 (≈ 0.377 µM) | 0.12 (≈ 0.377 µM) | 0.12 (≈ 0.377 µM) | 1 (≈ 3.14 µM) | 0.12 (≈ 0.377 µM) | 2 (≈ 6.28 µM) | – | – | –
12 | CC1(N)CN(c2cc3c(cc2F)c(=O)c(C(=O)O)cn3-c2ccc(F)cc2)C1 | 0.12 (≈ 0.311 µM) | 0.06 (≈ 0.156 µM) | 0.12 (≈ 0.311 µM) | 0.12 (≈ 0.311 µM) | 0.25 (≈ 0.649 µM) | 0.25 (≈ 0.649 µM) | 0.12 (≈ 0.311 µM) | 0.12 (≈ 0.311 µM) | 2 (≈ 5.19 µM) | 0.12 (≈ 0.311 µM) | 2 (≈ 5.19 µM) | – | – | –
